PMC9401589 (Chembiochem, 2022)
pIC50: −log10 of the molar value. Entries after “also recorded” stand apart in the source; their conditions may differ. Read-outs that look alike come from different tables or passages of the source.

Assays:
[1] = tested on: Anabaena variabilis ATCC 29413; assay: Bioactivity assay: growth of A. variabilis in presence of compound; type: cell-based; settings: for growth inhibition / bioactivity towards A. variabilis: 4 days of cultivation; for cell density (chlorophyll a content) compared to control: 250 μM, four-day cultivation; for concentration at which an effect on growth was visible: after 4 days of cultivation, tested 5-250 µM
Method in brief: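 A. variabilis cultured in suspension with test compound at 250 μM for four days. Chlorophyll a content was then measured as the indicator of cell density and compared with untreated control cultures. Cultures were also inspected visually for growth.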

A. variabilis = assay: Uptake assay: decrease of compound in supernatant of A. variabilis cultures; type: cell-based, Anabaena variabilis; settings: 250 μM applied; for change of compound amount in supernatant: over 48 h
[2] = tested on: DAHP accumulation in A. variabilis cells; assay: DAHP accumulation in treated A. variabilis cells; type: cell-based, Anabaena variabilis; settings: 250 μM, after 5 h of cultivation
Method in brief: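 Anabaena variabilis cells were cultivated for 5 h with 250 μM test compound, alongside untreated control cells. Treated cells were then examined for intracellular DAHP accumulation as an in vivo sign of DHQS inhibition in the shikimate pathway.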

A. thaliana seedlings = assay: Seedling growth of A. thaliana; type: in vivo, Arabidopsis thaliana; settings: 7 days after germination, compared to control
Method in brief: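 A. thaliana seedlings were grown with or without test compound and scored 7 days after germination for seedling morphology and root length (n≥18 seedlings). Each treatment was compared with the control by unpaired t-test.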

[3] = molecular target: T1, dehydroquinate synthase of Arabidopsis thaliana (AtDHQS) (Arabidopsis thaliana, UniProt Q8VYV7); assay: DHQS activity assay; type: biochemical
T1 sequence (Q8VYV7 59-442): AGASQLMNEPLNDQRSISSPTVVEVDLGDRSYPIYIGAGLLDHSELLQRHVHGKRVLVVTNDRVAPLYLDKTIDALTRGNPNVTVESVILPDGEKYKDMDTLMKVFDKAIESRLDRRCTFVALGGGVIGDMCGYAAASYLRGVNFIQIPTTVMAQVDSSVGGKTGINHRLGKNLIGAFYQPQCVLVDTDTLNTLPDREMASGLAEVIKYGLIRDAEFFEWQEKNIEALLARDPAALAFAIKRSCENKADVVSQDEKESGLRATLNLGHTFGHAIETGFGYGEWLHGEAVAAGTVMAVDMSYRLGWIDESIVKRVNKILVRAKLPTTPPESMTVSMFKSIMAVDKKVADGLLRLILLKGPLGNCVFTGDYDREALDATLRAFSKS

[4] = Quantification of compound in plant material via GC-MS; type: in vivo, Arabidopsis thaliana
[5] = molecular target: T2, DHQS from A. variabilis (AvDHQS) (Trichormus variabilis, UniProt Q3M4V2); assay: DHQS activity assay with A. variabilis enzyme; type: biochemical, Anabaena variabilis
T2 sequence (Q3M4V2 1-363): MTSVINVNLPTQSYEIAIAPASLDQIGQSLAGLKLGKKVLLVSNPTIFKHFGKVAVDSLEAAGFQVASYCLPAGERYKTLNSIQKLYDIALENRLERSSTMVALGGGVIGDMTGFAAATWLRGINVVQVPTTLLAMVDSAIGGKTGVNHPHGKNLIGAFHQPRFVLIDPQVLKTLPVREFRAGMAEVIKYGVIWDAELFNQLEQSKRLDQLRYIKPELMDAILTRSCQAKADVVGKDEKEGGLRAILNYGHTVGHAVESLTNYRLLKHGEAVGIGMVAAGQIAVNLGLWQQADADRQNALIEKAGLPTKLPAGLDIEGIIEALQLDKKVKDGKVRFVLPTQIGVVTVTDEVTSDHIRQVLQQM

fish = fish ref 2, 4; cited from earlier work

Row | Structure (SMILES) | growth inhibition / bioactivity towards A. variabilis [1] | change of compound amount in supernatant (A. variabilis) | DAHP accumulation [2] | effect on seedling growth / root length (A. thaliana seedlings) | cell density (chlorophyll a content) compared to control [1] | concentration at which an effect on growth was visible [1] | other results
1 | C[C@@H](O)[C@H](F)[C@@H](O)[C@H](O)C(=O)CO [5,7dd5FIh (3)] | nor in growth inhibition | depletion | only very small amounts; also recorded: neither result in DAHP accumulation | no statistical significant differences | – | – | –
2 | O=C(CO)[C@@H](O)[C@H](O)[C@H](O)[C@H](O)CF [7d7FSh (2)] | inhibited growth | best among all tested compounds | significantly higher amounts; also recorded: significantly elevated compared to 7dSh (1) | significantly affected the growth and morphology; also recorded: inhibited growth | significantly reduced | 100 µM | pIC50 [3]: 3.70; initially applied compound retrieved in the supernatant (A. variabilis; after 24 h): none; medium concentration leading to saturation of intracellular accumulation ([4]; 7 d old seedlings): 130 µM; accumulation / import into Arabidopsis seedlings ([4]; seedlings germinated on media with 7d7FSh (130 or 260 µM)): comparable range to 7dSh (1)
3 | C[C@@H]1O[C@](O)(CO)[C@@H](O)[C@H](O)[C@H]1O [7dGh (5)] | nor inhibitory impact on cell growth | slight decrease; also recorded: small decrease | only very small amounts; also recorded: neither DAHP accumulation | no statistical significant differences | – | – | relative activity in relation to 7dSh (1) (ratio of IC50 values) ([3]; IC50 7dSh : IC50 derivative, same enzyme series): ≈ 0.3
4 | C[C@@H](O)[C@@H](O)[C@@H](O)[C@H](O)C(=O)CO [7dSh (1), 7‐deoxy‐sedoheptulose] | – | – | significantly higher amounts | significantly affected the growth and morphology | significantly reduced | 5 µM | pIC50 ([3]; IC50, AtDHQS, series [b] enzyme preparation): 4.07; pIC50 ([3]; IC50-value against isolated AtDHQS enzyme, range over both enzyme preparations): 3.84 to 4.07; pIC50 ([3]; IC50 of AtDHQS, approximate, as printed in discussion): ~4.00; pIC50 [5]: 4.63; amount of initially applied substance detected in the supernatant (A. variabilis; after 48 h, ESI-MS): about 50%; cytotoxic effects (fish): little
5 | O=C(CO)[C@@H](O)[C@H](O)[C@H](O)[C@H](O)CO [Sedoheptulose, reference compound] | – | – | – | – | – | – | inhibitory effect on AtDHQS [3]: no inhibitory effect; pIC50 ([3]; AtDHQS, series [a] enzyme preparation, 2.5 µM substrate, 2 nM enzyme, 29 °C): < 3.00
